Assay results from ChEMBL document CHEMBL4689842, “EUbOPEN Chemogenomics Library wave 1” (2021).

Tests used:
Assay type in all cases: toxicity, cell-based
U2OS = experiment: Incucyte cell viability with U2OS; conditions: human, 10 µM, compound concentration 10 uM; note: filed as whole numbers so only -1 and 0 and 1 occur
HEK-293T = experiment: Incucyte cell viability with HEK293T; conditions: human, 10 µM, compound concentration 10 uM; note: filed as whole numbers so only -1 and 0 and 1 occur
Fibroblast = experiment: Multiplex assay against human fibroblast
How it was run: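 Live cells were stained at seeding with Hoechst33342, BioTracker Green Microtubule Cytoskeleton Dye, MitoTracker Red and Annexin V Alexa Fluor 680. Following compound addition, they were imaged on a CQ1 microscope at 37°C and 5% CO2 and gated by CellPathfinder machine learning into Hoechst high-intensity objects or normal cells, with normal cells split into healthy, pyknosed or fragmented nuclei and pyknosed cells into mitotic or apoptotic. Tubulin, mitochondrial-mass and membrane-permeability phenotypes are per cents of healthy-nucleus cells.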

[1] = 0 h, replicate number 2, timepoint 0 hours
[2] = 6 h, replicate number 1, timepoint 6 hours
[3] = 12 h, replicate number 1, timepoint 12 hours
[4] = 18 h, replicate number 1, timepoint 18 hours
[5] = 24 h, replicate number 1, timepoint 24 hours
[6] = 0 h, replicate number 1, timepoint 0 hours
[7] = 12 h, 1 µM, compound concentration 1 uM, replicate 1
[8] = 12 h, 1 µM, compound concentration 1 uM, replicate 2
[9] = 12 h, 10 µM, compound concentration 10 uM, replicate 1
[10] = 12 h, 10 µM, compound concentration 10 uM, replicate 2
[11] = 24 h, 1 µM, compound concentration 1 uM, replicate 1
[12] = 24 h, 1 µM, compound concentration 1 uM, replicate 2
[13] = 24 h, 10 µM, compound concentration 10 uM, replicate 1
[14] = 24 h, 10 µM, compound concentration 10 uM, replicate 2

## CCOc1cc2ncc(C#N)c(Nc3ccc(OCc4cccc(F)c4)c(Cl)c3)c2cc1NC(=O)/C=C/CN(C)C [HKI-357]
U2OS; [1]
  Growth Rate: 0
U2OS; [2]
  Growth Rate: 0
U2OS; [3]
  Growth Rate: 0
U2OS; [4]
  Growth Rate: 0
U2OS; [5]
  Growth Rate: 0
HEK-293T; [6]
  Growth Rate: 0
HEK-293T; [2]
  Growth Rate: 0
HEK-293T; [3]
  Growth Rate: 0
HEK-293T; [4]
  Growth Rate: 0
HEK-293T; [5]
  Growth Rate: 0
Fibroblast; [7]
  Population Apoptotic (%): 72%
  Population Fragmented Nuclei (%): 21%
  Population Healthy Nuclei (%): 60%
  Population Hoechst High Intensity Objects (%): 14%
  Population Membrane Permeable-Phenotype (%): 7%
  Population Mitochondria Different-Phenotype (%): 7%
  Population Mitotic Cells (%): 27%
  Population Normal (%): 85%
  Population Pyknosed Nuclei (%): 18%
  Population Tubulin-Different-Phenotype (%): 11%
  Total Cell Count: 223
Fibroblast; [8]
  Population Apoptotic (%): 33%
  Population Fragmented Nuclei (%): 60%
  Population Healthy Nuclei (%): 31%
  Population Hoechst High Intensity Objects (%): 34%
  Population Membrane Permeable-Phenotype (%): 4%
  Population Mitochondria Different-Phenotype (%): 9%
  Population Mitotic Cells (%): 66%
  Population Normal (%): 65%
  Population Pyknosed Nuclei (%): 8%
  Population Tubulin-Different-Phenotype (%): 13%
  Total Cell Count: 107
Fibroblast; [9]
  Population Apoptotic (%): 76%
  Population Fragmented Nuclei (%): 42%
  Population Healthy Nuclei (%): 37%
  Population Hoechst High Intensity Objects (%): 13%
  Population Membrane Permeable-Phenotype (%): 15%
  Population Mitochondria Different-Phenotype (%): 12%
  Population Mitotic Cells (%): 23%
  Population Normal (%): 86%
  Population Pyknosed Nuclei (%): 20%
  Population Tubulin-Different-Phenotype (%): 46%
  Total Cell Count: 368
Fibroblast; [10]
  Population Apoptotic (%): 37%
  Population Fragmented Nuclei (%): 61%
  Population Healthy Nuclei (%): 20%
  Population Hoechst High Intensity Objects (%): 46%
  Population Mitochondria Different-Phenotype (%): 26%
  Population Mitotic Cells (%): 62%
  Population Normal (%): 53%
  Population Pyknosed Nuclei (%): 17%
  Population Tubulin-Different-Phenotype (%): 78%
  Total Cell Count: 170
Fibroblast; [11]
  Population Apoptotic (%): 57%
  Population Fragmented Nuclei (%): 23%
  Population Healthy Nuclei (%): 57%
  Population Hoechst High Intensity Objects (%): 15%
  Population Membrane Permeable-Phenotype (%): 6%
  Population Mitochondria Different-Phenotype (%): 3%
  Population Mitotic Cells (%): 42%
  Population Normal (%): 84%
  Population Pyknosed Nuclei (%): 18%
  Population Tubulin-Different-Phenotype (%): 5%
  Total Cell Count: 238
Fibroblast; [12]
  Population Apoptotic (%): 60%
  Population Fragmented Nuclei (%): 59%
  Population Healthy Nuclei (%): 33%
  Population Hoechst High Intensity Objects (%): 31%
  Population Membrane Permeable-Phenotype (%): 13%
  Population Mitochondria Different-Phenotype (%): 4%
  Population Mitotic Cells (%): 40%
  Population Normal (%): 68%
  Population Pyknosed Nuclei (%): 7%
  Population Tubulin-Different-Phenotype (%): 18%
  Total Cell Count: 97
Fibroblast; [13]
  Population Apoptotic (%): 73%
  Population Fragmented Nuclei (%): 44%
  Population Healthy Nuclei (%): 42%
  Population Hoechst High Intensity Objects (%): 19%
  Population Membrane Permeable-Phenotype (%): 5%
  Population Mitochondria Different-Phenotype (%): 7%
  Population Mitotic Cells (%): 26%
  Population Normal (%): 80%
  Population Pyknosed Nuclei (%): 12%
  Population Tubulin-Different-Phenotype (%): 39%
  Total Cell Count: 409
Fibroblast; [14]
  Population Apoptotic (%): 63%
  Population Fragmented Nuclei (%): 69%
  Population Healthy Nuclei (%): 19%
  Population Hoechst High Intensity Objects (%): 45%
  Population Membrane Permeable-Phenotype (%): 4%
  Population Mitochondria Different-Phenotype (%): 23%
  Population Mitotic Cells (%): 36%
  Population Normal (%): 54%
  Population Pyknosed Nuclei (%): 10%
  Population Tubulin-Different-Phenotype (%): 66%
  Total Cell Count: 193

## CN(C)CCOc1ccc(-c2nc(-c3ccncc3)c(-c3ccc4c(c3)CC/C4=N\O)[nH]2)cc1 [SB590885]
U2OS; [1]
  Growth Rate: 1
U2OS; [2]
  Growth Rate: 0
U2OS; [3]
  Growth Rate: 0
U2OS; [4]
  Growth Rate: 0
U2OS; [5]
  Growth Rate: 0
HEK-293T; [6]
  Growth Rate: 1
HEK-293T; [2]
  Growth Rate: 0
HEK-293T; [3]
  Growth Rate: 0
HEK-293T; [4]
  Growth Rate: 0
HEK-293T; [5]
  Growth Rate: 0
Fibroblast; [7]
  Population Apoptotic (%): 86%
  Population Fragmented Nuclei (%): 40%
  Population Healthy Nuclei (%): 29%
  Population Hoechst High Intensity Objects (%): 31%
  Population Membrane Permeable-Phenotype (%): 4%
  Population Mitochondria Different-Phenotype (%): 1%
  Population Mitotic Cells (%): 13%
  Population Normal (%): 68%
  Population Pyknosed Nuclei (%): 30%
  Population Tubulin-Different-Phenotype (%): 12%
  Total Cell Count: 562
Fibroblast; [8]
  Population Apoptotic (%): 87%
  Population Fragmented Nuclei (%): 44%
  Population Healthy Nuclei (%): 3%
  Population Hoechst High Intensity Objects (%): 32%
  Population Membrane Permeable-Phenotype (%): 10%
  Population Mitochondria Different-Phenotype (%): 5%
  Population Mitotic Cells (%): 12%
  Population Normal (%): 67%
  Population Pyknosed Nuclei (%): 52%
  Population Tubulin-Different-Phenotype (%): 42%
  Total Cell Count: 833
Fibroblast; [9]
  Population Apoptotic (%): 84%
  Population Fragmented Nuclei (%): 38%
  Population Healthy Nuclei (%): 48%
  Population Hoechst High Intensity Objects (%): 14%
  Population Membrane Permeable-Phenotype (%): 4%
  Population Mitochondria Different-Phenotype (%): 5%
  Population Mitotic Cells (%): 15%
  Population Normal (%): 85%
  Population Pyknosed Nuclei (%): 12%
  Population Tubulin-Different-Phenotype (%): 13%
  Total Cell Count: 245
Fibroblast; [10]
  Population Apoptotic (%): 100%
  Population Fragmented Nuclei (%): 69%
  Population Healthy Nuclei (%): 28%
  Population Hoechst High Intensity Objects (%): 50%
  Population Membrane Permeable-Phenotype (%): 11%
  Population Mitochondria Different-Phenotype (%): 16%
  Population Mitotic Cells (%): 0%
  Population Normal (%): 49%
  Population Pyknosed Nuclei (%): 1%
  Population Tubulin-Different-Phenotype (%): 22%
  Total Cell Count: 128
Fibroblast; [11]
  Population Apoptotic (%): 88%
  Population Fragmented Nuclei (%): 50%
  Population Healthy Nuclei (%): 40%
  Population Hoechst High Intensity Objects (%): 43%
  Population Membrane Permeable-Phenotype (%): 1%
  Population Mitochondria Different-Phenotype (%): 0%
  Population Mitotic Cells (%): 11%
  Population Normal (%): 56%
  Population Pyknosed Nuclei (%): 8%
  Population Tubulin-Different-Phenotype (%): 5%
  Total Cell Count: 552
Fibroblast; [12]
  Population Apoptotic (%): 90%
  Population Fragmented Nuclei (%): 36%
  Population Healthy Nuclei (%): 3%
  Population Hoechst High Intensity Objects (%): 35%
  Population Membrane Permeable-Phenotype (%): 20%
  Population Mitochondria Different-Phenotype (%): 5%
  Population Mitotic Cells (%): 9%
  Population Normal (%): 64%
  Population Pyknosed Nuclei (%): 59%
  Population Tubulin-Different-Phenotype (%): 25%
  Total Cell Count: 821
Fibroblast; [13]
  Population Apoptotic (%): 67%
  Population Fragmented Nuclei (%): 35%
  Population Healthy Nuclei (%): 51%
  Population Hoechst High Intensity Objects (%): 14%
  Population Membrane Permeable-Phenotype (%): 6%
  Population Mitochondria Different-Phenotype (%): 3%
  Population Mitotic Cells (%): 32%
  Population Normal (%): 85%
  Population Pyknosed Nuclei (%): 13%
  Population Tubulin-Different-Phenotype (%): 9%
  Total Cell Count: 299
Fibroblast; [14]
  Population Apoptotic (%): 100%
  Population Fragmented Nuclei (%): 70%
  Population Healthy Nuclei (%): 28%
  Population Hoechst High Intensity Objects (%): 53%
  Population Membrane Permeable-Phenotype (%): 31%
  Population Mitochondria Different-Phenotype (%): 18%
  Population Mitotic Cells (%): 0%
  Population Normal (%): 46%
  Population Pyknosed Nuclei (%): 1%
  Population Tubulin-Different-Phenotype (%): 37%
  Total Cell Count: 122
